Source: PubChem
Hits are enriched below; roughly 1.4% of the tested compounds scored in any of these assays.
A3A deaminase: human APOBEC3A DNA deaminase inhibition. inhibition, % at 20 µM. P31941. AID 493011. recombinant A3A, FAM/TAMRA ssDNA deamination fluorescence. hit rate 0.41% among 330,000;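 active = at least 40% inhibition at 20 µM here, with at most 30% in a related deaminase screen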;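 note: plate controls were A3A with DMSO for no effect and wells lacking A3A enzyme for full effect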
APOBEC3G inh: blocks human APOBEC3G single-stranded DNA deamination; Q9HC16; recombinant A3G, ssDNA deamination FAM/TAMRA fluorescence; inhibition, % at 20 µM; hit rate 0.28% among 330,000; AID 493012;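 active = inhibition of at least 40% at 20 µM, with no more than 30% in the related APOBEC3A deaminase screen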;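 note: plate controls were DMSO wells with A3G for no effect and wells lacking A3G enzyme for full effect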
APJ agonist: APJ receptor agonism. hit rate 0.11% among 330,000. CHO-K1 APJ PathHunter beta-arrestin, luminescence; 0% DMSO wells, 100% apelin. activation, % at 20 µM. P35414;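 active = activation more than six SD over the plate average, tested at 20 µM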;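 note: 0% = DMSO alone and 100% = apelin-13 at 10 nM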
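system = engineered CHO-K1 APJ arrestin reporter cells | input = 1000 cells per well | timing = overnight seeding, 90 min compound at 25 °C, 1 h detection | measured by = enzyme-fragment complementation luminescence | read-out = beta-arrestin recruitment to APJ as agonist activity, luminescent signal | control set = negative DMSO alone, positive Apelin-13 at 10 nM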
CCR6 antag: blocks CCL20-driven beta-arrestin recruitment at human CCR6; hit rate 0.49% among 340,000; CHO-K1 CCR6 PathHunter beta-arrestin, luminescence, CCL20-stimulated; inhibition, % at 20 µM;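 active = compounds whose inhibition of the agonist-driven luminescence signal at 20 µM reaches about 50%, limit read from the data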;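 note: cells stimulated with CCL20 at 14 nM final; plate controls were DMSO with CCL20 for no effect and DMSO without agonist for full effect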
Target sequence (P51684 whole entry, looked up): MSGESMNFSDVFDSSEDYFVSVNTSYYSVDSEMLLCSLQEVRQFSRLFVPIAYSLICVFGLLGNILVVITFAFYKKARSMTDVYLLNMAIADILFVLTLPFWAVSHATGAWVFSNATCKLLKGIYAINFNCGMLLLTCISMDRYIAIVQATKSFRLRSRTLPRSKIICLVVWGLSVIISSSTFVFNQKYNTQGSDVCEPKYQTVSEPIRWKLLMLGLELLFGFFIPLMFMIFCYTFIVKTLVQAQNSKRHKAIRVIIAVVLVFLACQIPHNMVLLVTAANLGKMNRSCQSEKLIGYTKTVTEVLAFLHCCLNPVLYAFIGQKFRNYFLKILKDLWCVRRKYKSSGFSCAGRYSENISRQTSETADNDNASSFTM
APJ antagonist: blocks the human apelin receptor APJ. P35414. CHO-K1 APJ beta-arrestin complementation, luminescence. inhibition, % at 20 µM. hit rate 0.32% among 330,000. AID 2521;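 active = inhibition above about 40% at 20 µM, limit read from the data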;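 note: cells challenged with 10 nM apelin-13 agonist together with compound; plate controls were apelin-13 plus DMSO wells for no effect and DMSO wells lacking apelin-13 for full effect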
CXCR6 inh: inhibitors of human CXCR6 receptor. O00574. CHO-K1 PathHunter CXCR6 beta-arrestin, luminescence. inhibition, % at 20 µM. hit rate 0.36% among 360,000; in the data active = inhibition above about 34%, passing the limit was not always enough;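 note: antagonist mode with CXCL16 agonist at 10 nM final; 0% = 10 nM CXCL16 with DMSO and 100% = unstimulated wells without agonist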
* marks the source's active call; other numbers are inactive results; nt = not tested or not shown; ! = a repeat was not active.

SMILES	A3A deaminase	APOBEC3G inh	APJ agonist	CCR6 antag	APJ antagonist	CXCR6 inh
O=C1COc2ccc(S(=O)(=O)N3CCCC3)cc2N1	-1.5	-7.2	-1.4	15.1	-11.0	-3.6
COc1cc(/C=N/NC(=O)C(Cc2c[nH]c3ccccc23)NC(=O)OCC(C)C)cc([N+](=O)[O-])c1O (stereo unspecified)	3.9	-8.2	-2.5	32.1	44.4*	13.8
COc1ccccc1N1C(=O)C=C(Sc2nc(C)cc(C)n2)C1=O	-5.3	-1.0	-1.7	94.2*	-10.9	11.3
Clc1ccc(-c2nnnn2-c2ccc(Cl)cc2)cc1	-1.9	-5.0	-5.2	16.6	19.0	-8.5
CC(C)CC(=O)N1CCN(c2ccc([N+](=O)[O-])cc2Cl)CC1	7.2	-7.0	-1.9	19.9	1.6	-1.3
Cc1cc(C)cc(C(=O)NC(CC(N)=O)c2ccc(NCC3CC3)c([N+](=O)[O-])c2)c1 (stereo unspecified)	0.5	-7.5	-2.9	12.8	-1.5	4.9
CCCn1c(/C=C/c2ccccc2)nc2ccccc21	-1.9	-4.4	-5.5	22.7	7.1	7.6
NS(=O)(=O)c1ccc(Nc2ccc([N+](=O)[O-])c3nonc23)cc1	8.3	3.3	-6.0	63.5*	35.4	31.2
O=C(NNC(=O)c1ccccc1-c1ccccc1C(=O)O)c1ccccc1	3.8	-3.5	-4.5	5.6	-5.8	-9.8
O=C(Nc1cccc(C(F)(F)F)c1)C1Cc2c(-c3ccco3)ccnc2O1 (stereo unspecified)	nt	nt	nt	nt	nt	-1.9
O=C(O)c1cc(O)c2c(c1)[C@H]([C@H]1c3cc(C(=O)O)cc(O)c3C(=O)c3c(O[C@@H]4O[C@H](CO)[C@@H](O)[C@H](O)[C@H]4O)cccc31)c1cccc(OC3O[C@H](CO)[C@@H](O)[C@H](O)[C@H]3O)c1C2=O (stereo partly specified)	103.2	95.7	11.6	88.3*	10.8	3.3
C#CCOCCOCCOCCNc1nc(N2CCN(C(=O)CCCCCCCCCCNC(=O)[C@H]([C@@H](C)CC)n3cc(CCCCCN)nn3)CC2)nc(N2CCN(C(=O)CCCCCCCCCCNC(=O)[C@@H]([C@H](C)CC)n3cc(CCCCCN)nn3)CC2)n1	-4.5	-4.6	54.6*	nt	21.6	nt
S=C(NNc1ccnc2cc(Cl)ccc12)Nc1ccc(Cl)cc1Cl	-3.4	2.5	4.6	54.4*	8.1	17.6
O=c1ccc2cc3c([nH]c4ccc(Br)cc43)oc-2c1O	73.2	82.2	-7.0	nt	39.1	45.4*
CC(=O)N1c2ccccc2C2(O)N=C(C)SC12 (stereo unspecified)	-1.3	45.7*	3.6	-4.0	-9.8	-13.3
O=C(CN1C(=O)CSc2ccc(S(=O)(=O)N3CCOCC3)cc21)NCc1ccc(Cl)cc1	-0.9	-2.5	-0.3	14.0	12.4	2.8
O=C1c2cccc3c([N+](=O)[O-])ccc(c23)C(=O)N1c1nccs1	-0.1	-5.3	0.3	73.3*	27.2	43.3*
Cc1ccc(C(=O)NCC(=O)OCC(=O)Nc2ccc3[nH]c(=O)[nH]c3c2)cc1	3.0	-0.7	5.6	1.7	23.1	-2.3
O=C(Cc1ccccc1[N+](=O)[O-])NCCCc1ccccc1	-5.3	-8.0	-1.7	-1.0	11.4	1.4
CCS(=O)(=O)c1ncc(Cl)c(C(=O)Nc2ccc(C)cc2)n1	-4.2	-9.5	-5.0	35.9	37.7	11.6
CCCCOC(=O)c1ccc(NC(=O)COC(=O)C2CC2C)cc1 (stereo unspecified)	nt	nt	nt	nt	nt	0.1
O=C(NC(=S)Nc1ccccn1)c1cc(-c2ccccc2)nc2ccccc12	-3.6	-5.3	-1.4	19.0	-0.5	18.0
Cc1[nH]c2ccccc2c1C(C#N)(C#N)C1C(=O)c2ccccc2C1=O	1.2	-0.4	-3.5	44.6	12.1	43.3*
Cc1ccc(C2C3CSCC=C3C(C#N)=C(N)C2(C#N)C#N)cc1 (stereo unspecified)	-3.6	-5.2	-5.9	52.4*	1.8	10.9
O=C(NC1=C(Nc2ccc(Cl)cc2)C(=O)c2ccccc2C1=O)c1ccccc1	4.6	0.1	3.3	5.8	-55.4	0.5
SMILES	A3A deaminase	APOBEC3G inh	APJ agonist	CCR6 antag	APJ antagonist	CXCR6 inh
C[C@@H]1COC(=O)[C@H](CC(=O)OC(C)(C)C)C/C=C\C[C@@H](CC(=O)NCCO)C(=O)N1	-1.9	-11.0	1.3	-8.1	3.8	-1.1
Cc1c(N=C2C=CC(=O)c3ccccc32)c(=O)n(-c2ccccc2)n1C	nt	nt	nt	75.1*	nt	31.5
Cc1c(CCOC(=O)C2C3CC4CC(C3)CC2C4)sc[n+]1CC(=O)c1ccc(Br)cc1 (stereo unspecified)	-8.3	-9.0	-9.7	53.5*!	17.4	3.2
COc1cccc(CNC(=O)C(C(=O)NCc2cccc(OC)c2)c2ncc(C(F)(F)F)cc2Cl)c1	4.6	12.4	-1.8	-0.5	-8.9	3.2
CCn1c2ccccc2c2cc(/C=C(/C#N)C(N)=S)ccc21	nt	nt	nt	29.0	nt	26.7
Cc1cccc(C2(c3cccc(C)c3)CC2C(=O)Nc2ccc([N+](=O)[O-])cc2O)c1 (stereo unspecified)	-1.8	-6.8	0.4	57.9*	-24.1	13.5
Cc1cc(C)cc(N(C(C)C(=O)NCc2ccc3c(c2)OCO3)S(C)(=O)=O)c1 (stereo unspecified)	3.7	-3.2	0.2	4.4	-4.6	3.6
O=C(CCc1ccccc1)NNC(=S)NC(=O)c1ccccc1	-5.8	22.4	-2.8	69.1*	24.3	25.7
CCn1cc(CN2CCCC(C(=O)Nc3cccc(-n4cccn4)c3)C2)cn1 (stereo unspecified)	nt	nt	nt	nt	nt	-0.2
CCCCC(CC)C1OCC(C[N+]2(C)CCOCC2)O1 (stereo unspecified)	29.1	19.5	-1.0	-5.0	-16.4	0.0
Cc1cc(NC(=O)CSc2nc3cc(Cl)ccc3c(=O)n2C(C)C)no1	3.2	-3.7	-1.6	-4.5	13.1	5.3
